The structures appear in SMILES notation.

The first assay can be described thus: Inhibition of HIV1 gp120-CD4 (unknown origin) interaction after 1 hr by ELISA. Details: species or system Human immunodeficiency virus 1. The essentials:
(§1)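 Capture ELISA for gp120–CD4 binding. Compounds diluted in diluent buffer over 0.1–1000 ng/ml and added with positive reference CD4 (1000 ng/ml). The CD4 standard ran in twofold dilutions from 1000 to 0.5 ng/ml. Incubation 1 h at room temperature, three washes, then conjugate at 1:100 for 1 h. TMB for 10 min, reaction stopped, absorbance read at 450 nm; IC50 derived.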
On to `S=C(NCc1nc2ccccc2[nH]1)NCc1nc2ccccc2[nH]1`, for which inhibition was half-maximal at 13 nM (IC50). For `O=C(NCc1nc2ccccc2[nH]1)NCc1nc2ccccc2[nH]1`, the IC50 – broadly, the concentration that gives 50% inhibition – worked out at 247 nM. Still for that read-out and setting: as for `S=C(Nc1ccc(Cc2nc3ccccc3[nH]2)cc1)Nc1ccc(Cc2nc3ccccc3[nH]2)cc1`, the figure is 149 nM.

Consider `O=C(Nc1ccc(-c2nc3ccccc3[nH]2)cc1)Nc1ccc(-c2nc3ccccc3[nH]2)cc1`, for which the IC50 is 188 nM. Same read-out and setting: next, `O=C(Nc1ccc(Cc2nc3ccccc3[nH]2)cc1)Nc1ccc(Cc2nc3ccccc3[nH]2)cc1`: 197 nM; `S=C(Nc1ccc(-c2nc3ccccc3[nH]2)cc1)Nc1ccc(-c2nc3ccccc3[nH]2)cc1`: 126 nM.

The nature of the next assay: Inhibition of HIV-1 gp120-CD4 (unknown origin) interaction. On the set-up: species or system Human immunodeficiency virus 1. In outline:
as §1
Take `Cc1csc(C(=O)N2CCN(S(=O)(=O)c3c[nH]c4ncccc34)[C@@H](C)C2)c1`: the pIC50 (commonly −log10 of the IC50, conventionally taken in molar units) worked out at 5.721. On the same count and under the same terms, as for `COc1ncc(OC)c2c(C(=O)C(=O)N3CCN(C(=O)c4ccccc4)CC3)c[nH]c12`, the figure is 7.588; as for `C[C@H]1CN(C(=O)c2ccccc2)CCN1S(=O)(=O)c1c[nH]c2ccc(F)cc12`, 5.444; as for `COc1cccc2[nH]cc(S(=O)(=O)N3CCN(C(=O)c4ccccc4)C[C@@H]3C)c12`, 5.372. Still for that read-out and setting: next, `COc1ncc(OC)c2c(C(=O)C(=O)N3CCN(C(=O)c4ccccc4)C[C@@H]3C)c[nH]c12`: 8.301; `C[C@H]1CN(C(=O)c2ccccc2)CCN1S(=O)(=O)c1c[nH]c2c(-n3ccnc3)ncc(F)c12`: 7.444.

Turning to `C[C@H]1CN(C(=O)c2cc3ccccc3o2)CCN1S(=O)(=O)c1c[nH]c2ncccc12`, the pIC50 worked out at 5.523. The molecule `C[C@H]1CN(C(=O)c2ccccc2)CCN1S(=O)(=O)c1c[nH]c2c(-n3nccn3)ncc(F)c12` returned a pIC50 of 6.208. On the same count and under the same terms, next, `CC[C@H]1CN(C(=O)c2ccccc2)CCN1S(=O)(=O)c1c[nH]c2ncccc12`: 4.796. On to `C[C@H]1CN(C(=O)c2ccccc2)CCN1S(=O)(=O)c1c[nH]c2c(-n3ccnn3)ccc(F)c12`, for which the pIC50 was 6.824.

The molecule `C[C@@H]1CN(C(=O)c2ccccc2)CCN1S(=O)(=O)c1c[nH]c2c(-n3nccn3)ccc(F)c12` showed a pIC50 of 6.699. On the same count and under the same terms, as for `C[C@H]1CN(C(=O)c2csc(N)n2)CCN1S(=O)(=O)c1c[nH]c2ncccc12`, the figure is 6.284; as for `C[C@H]1CN(C(=O)c2ccn(C)n2)CCN1S(=O)(=O)c1c[nH]c2ncccc12`, 5.62; as for `C[C@H]1CN(C(=O)c2ccccc2)CCN1S(=O)(=O)c1c[nH]c2c(F)ccc(F)c12`, 6.432. For `C[C@@H]1CN(S(=O)(=O)c2c[nH]c3ncccc23)CCN1C(=O)c1ccccc1`, the pIC50 is given as 4.886.

`O=C(C(=O)N1CCN(C(=O)c2ccccc2)CC1)c1c[nH]c2ncccc12` displayed a pIC50 of 6.284. The same measure, in the same setting: as for `O=C(c1ccccc1)N1CCN(S(=O)(=O)c2c[nH]c3ncccc23)CC1`, the figure is 4.657. Molecule `Cc1ccc(C(=O)N2CCN(S(=O)(=O)c3c[nH]c4ncccc34)[C@@H](C)C2)s1` had a pIC50 of 5.638. Still for that read-out and setting: next, `C[C@H]1CN(C(=O)c2cnccn2)CCN1S(=O)(=O)c1c[nH]c2ncccc12`: 5.041. The same measure, in the same setting: as for `C[C@H]1CN(C(=O)c2ccccc2)CCN1S(=O)(=O)c1c[nH]c2cccc(F)c12`, the figure is 6.699.

`C[C@H]1CN(C(=O)c2ccccc2)CCN1C(=O)C(=O)c1c[nH]c2ncccc12` came in with a pIC50 of 7.523. On the same count and under the same terms, next, `C[C@H]1CN(C(=O)c2ccccc2)CCN1S(=O)(=O)c1c[nH]c2c(-n3cncn3)nccc12`: 6.824. Same read-out and setting: as for `C[C@H]1CN(C(=O)c2ccccc2)CCN1S(=O)(=O)c1c[nH]c2c(-n3ccnc3)nccc12`, the figure is 7.097; as for `C[C@H]1CN(C(=O)c2ccccc2)CCN1S(=O)(=O)c1c[nH]c2ncccc12`, 6.066; as for `C[C@H]1CN(C(=O)c2ccccc2)CCN1S(=O)(=O)c1c[nH]c2c(F)c(F)c(F)c(F)c12`, 5.328. The molecule `C[C@H]1CN(C(=O)c2csc(Br)n2)CCN1S(=O)(=O)c1c[nH]c2ncccc12` registered a pIC50 of 6.377. Still for that read-out and setting: as for `C[C@H]1CN(C(=O)c2ccccc2)CCN1S(=O)(=O)c1c[nH]c2c(-n3cncn3)ccc(F)c12`, the figure is 6.301. As to `COc1cc[nH]c2ncc(C(=O)C(=O)N3CCN(C(=O)c4ccccc4)C[C@@H]3C)c1-2`, the pIC50 was 8.097.

`C[C@H]1CN(C(=O)c2ccccc2)CCN1S(=O)(=O)c1c[nH]c2ccccc12` yielded a pIC50 of 6.367. The same measure, in the same setting: as for `C[C@H]1CN(C(=O)c2ccccn2)CCN1S(=O)(=O)c1c[nH]c2ncccc12`, the figure is 5.481.
